According to ChEMBL document CHEMBL1629486, “Antimicrobial, antitumor and 5α-reductase inhibitor activities of some hydrazonoyl substituted pyrimidinones” (Eur J Med Chem, 2010):

Experiments:
[1] = system: Syncephalastrum racemosum; experiment: Antimicrobial activity against Syncephalastrum racemosum at 1 to 5 ug/ml by agar well diffusion method; format: functional
Outline: (§1)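 Agar well diffusion against bacteria and fungi. Inhibition zone is scored beyond the control: ++ 0.6–1.0 cm, + 0.1–0.5 cm, 0 no inhibition.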

[2] = system: Candida albicans; experiment: Antimicrobial activity against Candida albicans at 1 to 5 ug/ml by agar well diffusion method; format: functional; outline: as §1
[3] = system: Staphylococcus aureus; experiment: Antimicrobial activity against Staphylococcus aureus at 1 to 5 ug/ml by agar well diffusion method; format: functional; outline: as §1
[4] = system: Pseudomonas aeruginosa; experiment: Antimicrobial activity against Pseudomonas aeruginosa at 1 to 5 ug/ml by agar well diffusion method; format: functional; outline: as §1
[5] = system: Bacillus subtilis; experiment: Antimicrobial activity against Bacillus subtilis at 1 to 5 ug/ml by agar well diffusion method; format: functional; outline: as §1
[6] = system: Escherichia coli; experiment: Antimicrobial activity against Escherichia coli at 1 to 5 ug/ml by agar well diffusion method; format: functional; outline: as §1
[7] = species on record: Rattus norvegicus; experiment: Acute toxicity in albino rat; format: organism-based; conditions: in vivo
Outline: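 Male albino rats received injections of increasing doses. LD50 and LD90, the doses killing 50% and 90% of the animals, were calculated by the Austen and Brocklehurst method.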

[8] = system: Rattus norvegicus; experiment: Effect on circulating testosterone and dihydrotestosterone level in sc dosed Sprague-Dawley rat by radioimmunoassay; format: functional
Outline: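 Rats were given a range of doses of the 5α-reductase inhibitors. Serum testosterone and DHT were measured by radioimmunoassay with specific antisera, without prior chromatography. Serum (0.5 mL) was extracted with 2 mL peroxide-free diethyl ether by shaking for 60 s. Levels were compared with vehicle-treated controls, and ED50 was derived.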

[9] = system: Rattus norvegicus; experiment: Effect on circulating testosterone and dihydrotestosterone level in sc dosed Sprague-Dawley rat by radioimmunoassay relative to anastrozole; format: functional
Outline: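 Serum testosterone and DHT were measured by RIA in ether extracts of serum (0.5 mL serum, 2 mL diethyl ether, 60 s shaking), without chromatography, in rats dosed at several levels. Relative potency is the ED50 of anastrozole divided by the ED50 of the test agent, where ED50 is the dose giving 50% of the pharmacological response.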

[10] = system: Aspergillus fumigatus; experiment: Antimicrobial activity against Aspergillus fumigatus at 1 to 5 ug/ml by agar well diffusion method; format: functional; outline: as §1
[11] = system: Penicillium italicum; experiment: Antimicrobial activity against Penicillium italicum at 1 to 5 ug/ml by agar well diffusion method; format: functional; outline: as §1

Structure (SMILES) | diameter of the inhibition zone (DIZ) [1] | diameter of the inhibition zone (DIZ) [2] | diameter of the inhibition zone (DIZ) [3] | diameter of the inhibition zone (DIZ) [4] | diameter of the inhibition zone (DIZ) [5] | diameter of the inhibition zone (DIZ) [6] | LD50 [7] | LD90 [7] | ED50 [8] | Ratio ED50 [9] | diameter of the inhibition zone (DIZ) [10] | diameter of the inhibition zone (DIZ) [11]
Cc1cccc(N/N=C(\C(=O)c2ccc(Cl)cc2)c2nc(C)cc(=O)[nH]2)c1 | 0 cm | 0 cm | 0 cm | 0 cm | 0 cm | 0 cm | 2.555 mg/kg | 3.98654 mg/kg | 0.000174 mg/kg | 6.264 | 0 cm | 0 cm
Cc1cc(=O)[nH]c(/C(=N/Nc2ccc([N+](=O)[O-])cc2)C(=O)c2ccc(Cl)cc2)n1 | 0 cm | 0 cm | 0.6 cm | 0 cm | 0 cm | 0.1 cm | 2.34523 mg/kg | 3.29098 mg/kg | 0.000478 mg/kg | 2.28 | 0 cm | 0 cm
O=C(N[C@H](CO)[C@H](O)c1ccc([N+](=O)[O-])cc1)C(Cl)Cl [CHLORAMPHENICOL] |  |  | 0.6 cm | 1.1 cm | 1.1 cm | 0.6 cm |  |  |  |  |  | 
Cc1cc(=O)[nH]c(/C(=N/Nc2cccc([N+](=O)[O-])c2)C(=O)c2ccc(Cl)cc2)n1 | 0 cm | 0 cm | 0.6 cm | 0 cm | 0.1 cm | 0.1 cm | 2.55348 mg/kg | 3.30012 mg/kg | 0.000188 mg/kg | 5.798 | 0 cm | 0 cm
CN(C/C=C/C#CC(C)(C)C)Cc1cccc2ccccc12 [TERBINAFINE] | 1.1 cm | 0.6 cm |  |  |  |  |  |  |  |  | 1.1 cm | 1.1 cm
CCOC(=O)c1ccc(N/N=C(\C(=O)c2ccc(Cl)cc2)c2nc(C)cc(=O)[nH]2)cc1 | 0 cm | 0 cm | 0 cm | 0 cm | 0 cm | 0 cm | 2.34133 mg/kg | 3.21717 mg/kg | 0.000198 mg/kg | 5.505 | 0 cm | 0 cm
CC(C)(C#N)c1cc(Cn2cncn2)cc(C(C)(C)C#N)c1 [ANASTROZOLE] |  |  |  |  |  |  |  |  |  | 1 |  | 
COc1ccc(N/N=C(\C(=O)c2ccc(Cl)cc2)c2nc(C)cc(=O)[nH]2)cc1 | 0 cm | 0 cm | 0 cm | 0 cm | 0 cm | 0 cm |  |  |  |  | 0 cm | 0 cm
Cc1cc(=O)[nH]c(/C(=N/Nc2ccc(Cl)cc2)C(=O)c2ccc(Cl)cc2)n1 | 0 cm | 0 cm | 0 cm | 0 cm | 0 cm | 0 cm | 2.34537 mg/kg | 3.12376 mg/kg | 0.000611 mg/kg | 1.784 | 0 cm | 0 cm
Cc1cc(=O)[nH]c(/C(=N/Nc2cccc(Cl)c2)C(=O)c2ccc(Cl)cc2)n1 | 0 cm | 0 cm | 0 cm | 0 cm | 0 cm | 0.1 cm | 2.13345 mg/kg | 2.98032 mg/kg | 0.000591 mg/kg | 1.844 | 0 cm | 0 cm
